In ChEMBL document CHEMBL4017549, “Structural Basis of Inhibition of ERα-Coactivator Interaction by High-Affinity N-Terminus Isoaspartic Acid Tethered Helical Peptides” (J Med Chem, 2017) one finds Kd and Selectivity ratio data, which are given here for one compound.

One test has as its target Estrogen receptor beta (Homo sapiens, UniProt Q92731). Put plainly: Binding affinity to recombinant human GFP-fused ERbeta LBD (259 to 498 residues) expressed in Escherichia coli BL21(DE3) after 40 mins in presence of 17beta-estradiol by fluorescence polarization assay. In a few lines: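 FITC-labelled peptide at 10 nM final, titrated with increasing purified LBD (ERβ LBD carrying C334S, C369S, C481S) in 20 mM Tris-HCl pH 8.0, 150 mM NaCl, 5% glycerol, 1 mM TCEP with 10 μM 17β-estradiol. Incubated 40 min in the dark, polarization read at 298 K (ex 480/em 535 nm). KD from nonlinear regression of polarization versus protein concentration.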
On the technique in general: Polarisation of emitted light reports the rotation of a fluorescent probe.

Another test deals with T1, Progesterone receptor (Homo sapiens, UniProt P06401).
T1 sequence (P06401 whole entry): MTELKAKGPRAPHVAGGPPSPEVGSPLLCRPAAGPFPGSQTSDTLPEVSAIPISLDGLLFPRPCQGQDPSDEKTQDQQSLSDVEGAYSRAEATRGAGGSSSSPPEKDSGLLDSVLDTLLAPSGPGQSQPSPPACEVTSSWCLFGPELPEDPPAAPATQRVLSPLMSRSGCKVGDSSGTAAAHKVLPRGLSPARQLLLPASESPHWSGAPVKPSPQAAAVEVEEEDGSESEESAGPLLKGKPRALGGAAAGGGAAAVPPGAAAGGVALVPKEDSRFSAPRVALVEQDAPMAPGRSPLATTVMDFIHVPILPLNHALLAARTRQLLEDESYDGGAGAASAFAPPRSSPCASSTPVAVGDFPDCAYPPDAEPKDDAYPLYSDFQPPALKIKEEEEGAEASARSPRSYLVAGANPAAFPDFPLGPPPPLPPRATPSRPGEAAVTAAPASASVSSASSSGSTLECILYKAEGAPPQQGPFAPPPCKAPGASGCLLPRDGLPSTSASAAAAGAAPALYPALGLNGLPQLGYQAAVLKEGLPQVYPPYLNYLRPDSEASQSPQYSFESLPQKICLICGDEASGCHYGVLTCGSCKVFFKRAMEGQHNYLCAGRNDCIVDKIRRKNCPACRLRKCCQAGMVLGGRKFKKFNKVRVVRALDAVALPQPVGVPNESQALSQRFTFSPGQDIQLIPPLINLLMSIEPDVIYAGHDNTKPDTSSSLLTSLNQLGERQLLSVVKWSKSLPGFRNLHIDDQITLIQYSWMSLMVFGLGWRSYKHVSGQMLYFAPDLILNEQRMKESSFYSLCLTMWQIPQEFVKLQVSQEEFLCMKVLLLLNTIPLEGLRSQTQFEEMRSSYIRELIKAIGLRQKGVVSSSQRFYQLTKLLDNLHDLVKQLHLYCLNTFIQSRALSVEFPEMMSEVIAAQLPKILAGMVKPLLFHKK
Put plainly: Binding affinity to recombinant human GST-tagged PGR LBD (678 to 933 residues) expressed in Escherichia coli BL21 star(DE3) after 40 mins in presence of progesterone by fluorescence polarization assay. In a few lines:
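FITC-labelled peptide at 10 nM final with increasing GST-PgR LBD in 20 mM Tris-HCl pH 8.0, 150 mM NaCl, 5% glycerol, 1 mM TCEP plus 10 μM progesterone. 40 min dark incubation, polarization at 298 K (ex 480/em 535 nm). KD by nonlinear regression against protein concentration.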

For test [1], the species on record is Homo sapiens. Put plainly: Selectivity ratio of Kd for recombinant human GST-tagged PGR LBD ([…] residues) to Kd for recombinant human ERalpha LBD (301 to 553 residues). In a few lines:
(§1)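 Ratio of KD values, each from fluorescence polarization of 10 nM FITC-peptide titrated with the respective LBD after 40 min in the dark at 298 K, with the matching ligand in buffer (10 μM 17β-estradiol, progesterone or vitamin D3).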

The species entered for test [2] is Homo sapiens. Put plainly: Selectivity ratio of Kd for recombinant human GST-tagged VDR LBD (156 to 453 residues) to Kd for recombinant human ERalpha LBD (301 to 553 residues). In a few lines: as §1

Molecules are shown by their SMILES.

Chain of Estrogen receptor beta (Q92731 whole entry, the tested form may be a part): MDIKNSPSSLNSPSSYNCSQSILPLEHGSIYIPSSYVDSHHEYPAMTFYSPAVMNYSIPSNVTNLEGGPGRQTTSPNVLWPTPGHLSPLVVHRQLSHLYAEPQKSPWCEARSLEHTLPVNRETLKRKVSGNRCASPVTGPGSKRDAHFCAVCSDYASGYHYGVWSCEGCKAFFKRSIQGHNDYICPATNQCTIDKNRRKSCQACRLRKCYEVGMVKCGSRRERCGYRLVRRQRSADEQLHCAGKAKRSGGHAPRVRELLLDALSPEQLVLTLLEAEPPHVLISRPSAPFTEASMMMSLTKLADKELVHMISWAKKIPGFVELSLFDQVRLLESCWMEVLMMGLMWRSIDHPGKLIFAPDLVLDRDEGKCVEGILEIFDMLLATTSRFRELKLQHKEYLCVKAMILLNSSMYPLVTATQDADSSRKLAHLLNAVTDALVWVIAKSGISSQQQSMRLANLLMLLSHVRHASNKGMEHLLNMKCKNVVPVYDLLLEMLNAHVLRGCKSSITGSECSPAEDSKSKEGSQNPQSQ

Usually Kd stands for the equilibrium constant for the complex coming apart. Regarding `CC[C@H](C)[C@@H]1NC(=O)C[C@H](NC(=O)[C@H](CCCNC(=N)N)NC(=O)CCNC(=S)Nc2ccc3c(c2)C(=O)OC32c3ccc(O)cc3Oc3cc(O)ccc32)C(=O)NCC(C(=O)N[C@@H](CCCNC(=N)N)C(=O)NC(CC(C)(C)C)C(=O)NC(CC(C)(C)C)C(=O)N[C@@H](CCC(N)=O)C(N)=O)NC(=O)C(CC(C)(C)C)NC1=O` (some centres undefined), the figures for the Kd on Estrogen receptor beta and on Progesterone receptor were 297 nM and 248 nM, respectively. The results for the Selectivity ratio in the test listed under Homo sapiens [1] and in the test listed under Homo sapiens [2] were 3.7 and more than 30, respectively.
